Our source for the MIC99 and Activity values is ChEMBL document CHEMBL1212784, “Structure-microbicidal activity relationship of synthetic fragments derived from the antibacterial alpha-helix of human lactoferrin” (2010).

Values after ≈ are worked out from the molar mass of the structure shown. Positions of bridges follow the written chain, without caps; N, C: chain ends. Residues, ends and D or L forms follow the SMILES beside them. Some results are limits rather than exact numbers.

Assay [1] in a line: Antimicrobial activity against Escherichia coli O6 K5 incubation in bactopeptone. The class given is functional. The gist of the method:
(§1)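 Microplate killing assay in 1% Bactopeptone (pH 7.0). Log-phase organisms (BHI overnight, 2 h subculture, 37°C, washed), final ~2 × 10^5 cells/ml, with twofold peptide dilutions, 37°C humid chamber 2 h (or 20 h where stated). 5 μl drops plated on blood agar overnight; MMC99 = lowest concentration giving ≥99% inoculum reduction; duplicates.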

Assay [2] relates to Staphylococcus aureus. The assay is described as follows: Antimicrobial activity against Staphylococcus aureus 1800 (CCUG 1800) at 62.7 uM within 30 mins. The format is functional. To be noted: in the assay text read “65.4 uM” for “62.7 uM”. Put shortly:
(§2)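 Killing kinetics in Bactopeptone with 62.7 μM or 65.4 μM peptide against ~2 × 10^5 cells/ml; samples taken immediately after mixing and at 5, 10, 30, 60 and 120 min, serially diluted and plated for viable counts; percent of inoculum killed; duplicates.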

Assay [3] has as its system Candida albicans. Put plainly: Antimicrobial activity against Candida albicans ATCC […] at 65.4 uM within 5 mins. The class given is functional, ATCC 64549. Put shortly:
as §2

The subject of assay [4] is Staphylococcus aureus. Put plainly: Antimicrobial activity against Staphylococcus aureus 1800 (CCUG 1800) incubation in bactopeptone. The format is functional. Put shortly:
as §1

Assay [5] deals with Candida albicans. Put plainly: Antimicrobial activity against Candida albicans ATCC […] incubation in bactopeptone. The class given is functional. To be noted: ATCC 64549. The gist of the method: as §1
The next assay concerns Klebsiella pneumoniae. Put plainly: Antimicrobial activity against Klebsiella pneumoniae CCUG 9997 using in brain heart infusion medium(dil) after 2 hrs at 25 ug/ml. The class given is functional. The gist of the method:
(§3)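 Single-concentration screen: log-phase organisms (~2 × 10^5 cells/ml) incubated 2 h at 37°C in diluted BHI (1/100 of 3.4%, pH 6.7 to 6.9) with 25 μg/ml peptide (10 μg/ml for E. coli O6 and C. albicans); viable counts on blood agar; scored as ≥99% killed or not; duplicates.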

For assay [6], the system named is Candida albicans. Put plainly: Antimicrobial activity against Candida albicans ATCC […] using in brain heart infusion medium(dil) after 2 hrs at 10 ug/ml. The format is functional, ATCC 64549. The gist of the method:
as §3

In a further assay the test system is Enterococcus faecalis. The assay is described as follows: Antimicrobial activity against Enterococcus faecalis ATCC 19433 using in brain heart infusion medium(dil) after 2 hrs at 25 ug/ml. The format is functional. The gist of the method:
as §3

The subject of assay [7] is Staphylococcus epidermidis. Put plainly: Antimicrobial activity against Staphylococcus epidermidis CCUG 18000A using in brain heart infusion medium(dil) after 2 hrs at 25 ug/ml. The format is functional. Put shortly: as §3
Assay [8] concerns Escherichia coli. The assay is described as follows: Antimicrobial activity against Escherichia coli O14 using in brain heart infusion medium(dil) after 2 hrs at 25 ug/ml. The class given is functional. The gist of the method:
as §3

Assay [9] deals with Staphylococcus aureus. Put plainly: Antimicrobial activity against Staphylococcus aureus 1800 (CCUG 1800) using in brain heart infusion medium(dil) after 2 hrs at 25 ug/ml. The class given is functional. The gist of the method: as §3
In the next assay the test system is Pseudomonas aeruginosa. Put plainly: Antimicrobial activity against Pseudomonas aeruginosa CCUG 551 using in brain heart infusion medium(dil) after 2 hrs at 25 ug/ml. The format is functional. Put shortly: as §3
Assay [10] relates to Escherichia coli. Put plainly: Antimicrobial activity against Escherichia coli O6 using in brain heart infusion medium(dil) after 2 hrs at 10 ug/ml. The format is functional. Put shortly: as §3
Assay [11] has as its system Staphylococcus aureus. Put plainly: Antimicrobial activity against Staphylococcus aureus 1800 (CCUG 1800) at 65.4 uM within 10 mins. The format is functional. To be noted: in the assay text read “62.7 uM” for “65.4 uM”. The gist of the method: as §2
Assay [12] concerns Candida albicans. Put plainly: Antimicrobial activity against Candida albicans ATCC […] at 62.7 uM within 5 mins. The format is functional, ATCC 64549. Put shortly: as §2
Assay [13] can be described thus: Antimicrobial activity against Escherichia coli O6 K5 after 20 hrs incubation in bactopeptone. The class given is functional. To be noted: K5, 20 h. Put shortly: as §1
Assay [14] concerns Candida albicans. Put plainly: Antimicrobial activity against Candida albicans ATCC […] after 2 hrs incubation in bactopeptone. The class given is functional. To be noted: ATCC 64549, 2 h. Put shortly:
as §1

Assay [15] in a line: Antimicrobial activity against Escherichia coli O6 K5 after 2 hrs incubation in bactopeptone. The format is functional. To be noted: K5, 2 h. The gist of the method: as §1
In assay [16] the test system is Staphylococcus aureus. Put plainly: Antimicrobial activity against Staphylococcus aureus 1800 (CCUG 1800) after 20 hrs incubation in bactopeptone. The format is functional. Put shortly:
as §1

In assay [17] the test system is Candida albicans. The assay is described as follows: Antimicrobial activity against Candida albicans ATCC […] after 20 hrs incubation in bactopeptone. The format is functional. The conditions noted are these: ATCC 64549, 20 h. The gist of the method:
as §1

Assay [18] concerns Staphylococcus aureus. The assay is described as follows: Antimicrobial activity against Staphylococcus aureus 1800 (CCUG 1800) after 2 hrs incubation in bactopeptone. The format is functional. The gist of the method: as §1

A word on the MIC99: it is an inhibitory concentration at the 99% level, which refers to growth in some studies and to a panel of isolates in others. Lower therefore signals higher susceptibility. `CC[C@H](C)[C@H](NC(=O)[C@@H]1CSSC[C@H](NC(=O)[C@H](CCCCN)NC(=O)[C@@H](NC(=O)[C@H](C)NC(=O)[C@H](CCC(=O)O)NC(C)=O)[C@@H](C)O)C(=O)N[C@@H](Cc2ccccc2)C(=O)N[C@@H](CCC(N)=O)C(=O)N[C@@H](Cc2c[nH]c3ccccc23)C(=O)N[C@@H](CCC(N)=O)C(=O)N[C@@H](CCCNC(=N)N)C(=O)N[C@@H](CC(N)=O)C(=O)N[C@@H](CCSC)C(=O)N[C@@H](CCCNC(=N)N)C(=O)N[C@@H](CCCCN)C(=O)N[C@@H](C(C)C)C(=O)N[C@@H](CCCNC(=N)N)C(=O)NCC(=O)N2CCC[C@H]2C(=O)N2CCC[C@H]2C(=O)N[C@@H](C(C)C)C(=O)N[C@@H](CO)C(=O)N1)C(=O)N[C@@H](CCCCN)C(=O)N[C@@H](CCCNC(=N)N)C(N)=O` (Ac-EATKCFQWQRNMRKVRGPPVSCIKR-NH2; disulfide 5-22): the figures for the MIC99 (in [1]; in the assay on Staphylococcus aureus [4]; against Candida albicans [5]) were 50 µg/mL (≈ 16.3 µM), 50 µg/mL (≈ 16.3 µM) and 200 µg/mL (≈ 65.4 µM), respectively. Moreover, the Activity in the assay with Staphylococcus aureus [2] is listed as 80%; in the assay on Candida albicans [3] it was more than 90%.

Consider H-ATKCFQWQRNMRKVR-OH, for which the Activity result (in the assay on Klebsiella pneumoniae; in the assay with Candida albicans [6]; with Enterococcus faecalis; in assay [7]; in the assay with Escherichia coli [8]; in the assay with Staphylococcus aureus [9]) was “>=99%” throughout. For the same compound, the Activity entry with Pseudomonas aeruginosa and with Escherichia coli [10] was “>=99%” throughout.

Regarding H-CFAWQRAMRKVR-OH, the MIC99 in assay [1] stood at 25 µg/mL; in the assay on Staphylococcus aureus [4], 50 µg/mL; in the assay with Candida albicans [5], 25 µg/mL. Moreover, the figures for the Activity in the assay with Staphylococcus aureus [11] and in the assay with Candida albicans [12] were 90% and 99%, respectively.

Turning to H-CFQWQRNMRKVR-OH, the MIC99 was 50 µg/mL in [13]; more than 200 µg/mL against Candida albicans [14]; 100 µg/mL in assay [1]; 100 µg/mL in assay [15]; more than 100 µg/mL against Staphylococcus aureus [4]; more than 100 µg/mL in the assay with Staphylococcus aureus [16]. The MIC99 is 100 µg/mL against Candida albicans [17], 50 µg/mL in the assay on Candida albicans [5] and more than 100 µg/mL in the assay with Staphylococcus aureus [18]. Also, the Activity is less than 99% in the assay on Klebsiella pneumoniae; “>=99%” with Candida albicans [6]; “>=99%” in the assay with Enterococcus faecalis; “>=99%” in assay [7]; “>=99%” with Escherichia coli [8]; “>=99%” with Staphylococcus aureus [9]. Moreover, the Activity result in the assay on Pseudomonas aeruginosa and in the assay with Escherichia coli [10] was “>=99%” throughout.

In the case of H-EATKCFQWQRNMRKVR-OH, the Activity in the assay on Klebsiella pneumoniae is on record as less than 99%; with Candida albicans [6] it was less than 99%; in the assay on Enterococcus faecalis, “>=99%”; in [7], “>=99%”; in the assay on Escherichia coli [8], less than 99%; in the assay on Staphylococcus aureus [9] it was “>=99%”. Further, the Activity with Pseudomonas aeruginosa is given as less than 99%; with Escherichia coli [10], “>=99%”.

As for H-FQWQRNMRKVR-OH, the Activity result is on record as “>=99%” with Klebsiella pneumoniae; less than 99% in the assay on Candida albicans [6]; less than 99% in the assay with Enterococcus faecalis; less than 99% in assay [7]; less than 99% in the assay on Escherichia coli [8]; “>=99%” in the assay on Staphylococcus aureus [9]. In addition, the Activity in the assay on Pseudomonas aeruginosa and with Escherichia coli [10] was less than 99% in each case.

For H-KCFQWQRNMRKVR-OH, the MIC99 was determined as 12 µg/mL in [13]; 200 µg/mL with Candida albicans [14]; 25 µg/mL in assay [15]; 50 µg/mL against Staphylococcus aureus [16]; 50 µg/mL in the assay with Candida albicans [17]; 25 µg/mL in the assay on Staphylococcus aureus [18]. The Activity entry (with Klebsiella pneumoniae; with Candida albicans [6]; in the assay on Enterococcus faecalis; in assay [7]; with Escherichia coli [8]; in the assay on Staphylococcus aureus [9]) was “>=99%” throughout. The Activity entry in the assay with Pseudomonas aeruginosa and with Escherichia coli [10] was “>=99%” throughout.

Turning to H-PEATKCFQWQRNMRKVR-OH, the Activity in the assay with Klebsiella pneumoniae is less than 99%; in the assay on Candida albicans [6] it was less than 99%; in the assay with Enterococcus faecalis it was “>=99%”; in assay [7] it was “>=99%”; in the assay on Escherichia coli [8], less than 99%; in the assay on Staphylococcus aureus [9], “>=99%”. Moreover, the Activity in the assay with Pseudomonas aeruginosa and in the assay with Escherichia coli [10] was less than 99% throughout.

Consider H-QPEATKCFQWQRNMRKVR-OH, for which the Activity in the assay on Klebsiella pneumoniae was less than 99%; with Candida albicans [6], less than 99%; with Enterococcus faecalis, “>=99%”; in assay [7] it was less than 99%; in the assay on Escherichia coli [8], less than 99%; with Staphylococcus aureus [9], “>=99%”. Also, the Activity in the assay on Pseudomonas aeruginosa and in the assay on Escherichia coli [10] was less than 99% each time.

With H-QWQRNMRKVR-OH, the Activity (in the assay with Klebsiella pneumoniae; in the assay on Candida albicans [6]; in the assay on Enterococcus faecalis; in assay [7]; in the assay with Escherichia coli [8]; in the assay with Staphylococcus aureus [9]) was less than 99% throughout. The Activity in the assay on Pseudomonas aeruginosa and in the assay on Escherichia coli [10] was less than 99% throughout.

On to H-TKCFQWQRNMRKVR-OH, for which the MIC99 in [13] is 25 µg/mL; with Candida albicans [14], more than 200 µg/mL; in [15], 50 µg/mL; against Staphylococcus aureus [16], 100 µg/mL; against Candida albicans [17] it was 50 µg/mL; against Staphylococcus aureus [18] it was 50 µg/mL. Besides, the Activity entry (with Klebsiella pneumoniae; with Candida albicans [6]; in the assay with Enterococcus faecalis; in assay [7]; with Escherichia coli [8]; with Staphylococcus aureus [9]) was “>=99%” each time. Also, the Activity entry with Pseudomonas aeruginosa and in the assay with Escherichia coli [10] was “>=99%” throughout.
